Columns and labels:
[1] = Cytotoxicity against human HG23 cells after 48 hrs by crystal violet staining-based assay; assay type: cell-based; details: for CC50 at 48 h: HG23 cells, read-out: TC50; for CC50: hg23, 48 h, 48 h, read-out: TC50 (the source's name)
How it was run: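 Confluent NV replicon-bearing hepatoma HG23 cells exposed to compound at 1 to 100 μM for 48 h. Cytotoxicity read by CytoTox 96 nonradioactive assay and crystal violet staining; CC50 taken as concentration giving 50% cell death, averaged over at least two determinations.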

Norovirus = assay: Antiviral activity against Norovirus replicon infected in human HG23 cells assessed as inhibition of viral RNA replication after 48 hrs by qRT-PCR method; assay type: functional, cell-based
How it was run: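 HG23 cells (NV replicon-harboring hepatoma), confluent and semi-confluent, given medium with DMSO (<0.1%) or compound up to 20 μM for 48 h. Total RNA extracted and viral genome quantified by real-time qRT-PCR. EC50 fitted from dose-response; average of at least two determinations.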

Murine norovirus [2] = assay: Antiviral activity against MNV replicon infected in mouse RAW264.7 cells assessed as inhibition of viral RNA replication after 24 hrs; details: RAW264.7, 24 h
[3] = Inhibition of Norovirus 3CLpro using Edans-DFHLQ/GP-Dabcyl as substrate preincubated for 30 mins followed by substrate addition measured after 1 hr by FRET assay
How it was run: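 Protease and serial compound dilutions up to 100 μM (or DMSO) held in 20 mM HEPES pH 8, 200 mM NaCl, 0.4 mM EDTA, 60% glycerol, 6 mM DTT at 37°C for 30 min, then substrate added. Fluorescence (ex 360/em 460 nm) read 1 h later, background subtracted (no-protease well). IC50 from variable-slope curve fit; average of at least two determinations.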

Murine norovirus [4] = assay: Antiviral activity against MNV replicon infected in mouse RAW264.7 cells assessed as inhibition of viral RNA replication after 24 hrs; assay type: functional, cell-based
How it was run: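 Confluent RAW264.7 cells infected with MNV at MOI 0.1 for 1 h; inoculum then replaced with medium containing compound (up to 20 μM) or DMSO (0.1%). Further 24 h incubation; virus replication quantified by TCID50 titration. EC50 from dose-response fitting; values average of at least two determinations.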

Structure (SMILES)	CC50 at 48 h [1] [µM]	EC50 (Norovirus; Norovirus, HG23, 48 h) [µM]	EC50 (Murine norovirus [2]) [µM]	IC50 [3] [µM]	CC50 [1] [µM]	EC50 (Murine norovirus [4]) [µM]	EC50 (Norovirus) [µM]
C[C@@H]1NC(=O)OC(c2cccc(Cl)c2)CCCCCNC(=O)CC[C@@H](C=O)NC1=O (stereo partly drawn)	> 100	> 20	> 20	> 100	–	–	–
CC(C)C[C@@H]1NC(=O)OC(c2cccc(Cl)c2)CCCCCNC(=O)CC[C@@H](C(O)S(=O)(=O)O)NC1=O (stereo partly drawn)	> 100	1.6	15.1	1.1	–	–	–
O=C1CC[C@@H](C(O)S(=O)(=O)O)NC(=O)C2(CCCCC2)NC(=O)OC(c2cccc(Cl)c2)CCCCCCN1 (stereo partly drawn)	46.6	> 20	> 20	> 100	–	–	–
CC(C)C[C@@H]1NC(=O)OC(CCCc2ccccc2)CCCCCNC(=O)CC[C@@H](C(O)S(=O)(=O)O)NC1=O (stereo partly drawn)	69.2	4.6	> 20	6.8	–	–	–
O=C1CC[C@@H](C(O)S(=O)(=O)O)NC(=O)C2(CCCCC2)NC(=O)OC(c2cccc(Cl)c2)CCCCCN1 (stereo partly drawn)	48.5	> 20	> 20	> 100	–	–	–
CC(C)C[C@@H]1NC(=O)OC(CCCc2ccccc2)CCCCCNC(=O)CC[C@@H](C=O)NC1=O (stereo partly drawn)	71.5	7.5	> 20	4.2	–	–	–
O=C[C@@H]1CCC(=O)NC/C=C/CCC(c2cccc(Cl)c2)OC(=O)N[C@@H](CC2CCCCC2)C(=O)N1 (stereo partly drawn)	42.3	1.5	3.1	1.3	–	–	–
C[C@@H]1NC(=O)OC(c2cccc(Cl)c2)CCCCCCNC(=O)CC[C@@H](C=O)NC1=O (stereo partly drawn)	> 100	9.5	> 20	62.3	–	–	–
CC(C)C[C@@H]1NC(=O)OC(c2ccccc2)CCCCCNC(=O)CC[C@@H](C=O)NC1=O (stereo partly drawn)	> 100	7.7	> 20	1.3	–	–	–
CCCCCC1CCCCCNC(=O)CC[C@@H](C=O)NC(=O)[C@H](CC(C)C)NC(=O)O1 (stereo partly drawn)	72.7	3.1	12.1	3.2	–	–	–
CC(C)C[C@@H]1NC(=O)OC(c2cccc(Cl)c2)CCCCCCNC(=O)CC[C@@H](C=O)NC1=O (stereo partly drawn)	67.4	5.4	> 20	6.3	–	–	–
CC(C)C[C@@H]1NC(=O)OC(c2cccc(Cl)c2)CCCCCNC(=O)CC[C@@H](C(=O)C(=O)NC2CC2)NC1=O (stereo partly drawn)	53.1	9.1	15.5	2.3	–	–	–
O=C[C@@H]1CCC(=O)NCCCCCCC(c2cccc(Cl)c2)OC(=O)NC2(CCCCC2)C(=O)N1 (stereo partly drawn)	53.3	> 20	> 20	> 100	–	–	–
CC(C)C[C@@H]1NC(=O)OC(Cc2ccccc2)CCCCCNC(=O)CC[C@@H](C=O)NC1=O (stereo partly drawn)	> 100	8.8	> 20	4.6	–	–	–
CC(C)C[C@@H]1NC(=O)OC(Cc2ccccc2)CC/C=C/CNC(=O)CC[C@@H](C=O)NC1=O (stereo partly drawn)	> 100	3.1	> 20	2.5	–	–	–
CC(C)C[C@@H]1NC(=O)OC(c2cccc(Cl)c2)CCCCCNC(=O)CC[C@@H](C=O)NC1=O (stereo partly drawn)	> 100	1.8	13.2	1.5	–	–	–
O=C[C@@H]1CCC(=O)NCCCCCC(c2cccc(Cl)c2)OC(=O)NC2(CCCCC2)C(=O)N1 (stereo partly drawn)	62.4	> 20	> 20	> 100	–	–	–
CCCCCC1CCCCCNC(=O)CC[C@@H](C(O)S(=O)(=O)O)NC(=O)[C@H](CC(C)C)NC(=O)O1 (stereo partly drawn)	78.5	3.5	14.6	5.1	–	–	–
CC(C)C[C@@H]1NC(=O)OC(c2cccc(Cl)c2)CCCCCONC(=O)CC[C@@H](C=O)NC1=O (stereo in doubt; 36A)	68.3	3.6	15.5	30.5	–	–	–
CC(C)C[C@@H]1NC(=O)OC(c2cccc(Cl)c2)CCCCCONC(=O)CC[C@@H](C=O)NC1=O (stereo in doubt; 36B)	–	–	–	46.7	73.8	13.4	5.1
O=C[C@@H]1CCC(=O)NCCCCCC(c2cccc(Cl)c2)OC(=O)N[C@@H](CC2CCCCC2)C(=O)N1 (stereo in doubt; form 1)	62.4	2.1	4.3	4.1	–	–	–
O=C[C@@H]1CCC(=O)NCCCCCC(c2cccc(Cl)c2)OC(=O)N[C@@H](CC2CCCCC2)C(=O)N1 (stereo in doubt; form 2)	–	–	–	6.5	45.3	6.5	2.5
